Some results are limits rather than exact numbers.

The values below come from ChEMBL document CHEMBL1128667 (J Med Chem, 1995).

Chain of Delta-type opioid receptor (P33533 whole entry): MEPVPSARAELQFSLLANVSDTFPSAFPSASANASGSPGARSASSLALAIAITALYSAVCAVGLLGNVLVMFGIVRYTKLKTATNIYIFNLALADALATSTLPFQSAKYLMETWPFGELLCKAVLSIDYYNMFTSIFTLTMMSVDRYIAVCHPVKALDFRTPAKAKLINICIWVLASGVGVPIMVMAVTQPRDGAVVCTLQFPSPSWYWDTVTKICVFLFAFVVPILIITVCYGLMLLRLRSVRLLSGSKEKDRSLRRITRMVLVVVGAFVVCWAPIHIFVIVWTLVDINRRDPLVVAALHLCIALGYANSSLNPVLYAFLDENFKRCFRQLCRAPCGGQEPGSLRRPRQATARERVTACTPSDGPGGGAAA
Chain of Mu-type opioid receptor (P33535 whole entry): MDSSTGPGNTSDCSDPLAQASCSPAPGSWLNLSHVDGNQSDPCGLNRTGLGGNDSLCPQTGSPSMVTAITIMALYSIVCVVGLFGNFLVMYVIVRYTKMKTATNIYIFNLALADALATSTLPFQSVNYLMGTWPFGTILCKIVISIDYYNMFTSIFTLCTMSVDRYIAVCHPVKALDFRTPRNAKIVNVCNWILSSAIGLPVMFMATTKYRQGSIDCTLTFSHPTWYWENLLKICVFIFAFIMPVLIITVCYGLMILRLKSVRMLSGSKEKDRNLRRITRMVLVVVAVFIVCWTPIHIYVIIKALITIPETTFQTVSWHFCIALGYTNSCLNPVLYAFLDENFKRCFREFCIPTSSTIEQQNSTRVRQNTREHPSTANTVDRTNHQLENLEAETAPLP

One assay has as its system Sigma 2 receptor. The assay can be described thus: Ratio of binding affinity towards guinea-pig brain […] receptor to rat liver sigma-2 receptor.
Take `COc1cccc(/C=C2/C(=O)CC3(c4cccc(O)c4)CCN(C)C2C3)c1` (single isomer, unassigned; (-)) [listing 1 of 2 here]: the Ratio amounted to 0.12.

For the compound `CN1CCC2(c3cccc(O)c3)CC(=O)/C(=C/c3ccccc3)C1C2` (stereo in doubt; 2) [listing 1 of 2 here], the Ratio is 0.63.

Consider `COc1ccc(/C=C2/C(=O)CC3(c4cccc(O)c4)CCN(C)C2C3)cc1` (stereo in doubt; 4) [listing 1 of 2 here], for which the Ratio was determined as 0.53.

Consider `CN1CCC2(c3cccc(O)c3)CC(=O)/C(=C/c3ccc(Cl)cc3)C1C2` (stereo in doubt; 5) [listing 1 of 2 here], for which the Ratio is 4.

In the case of `COc1cccc(/C=C2/C(=O)CC3(c4cccc(O)c4)CCN(C)C2C3)c1` (stereo in doubt; 6), the Ratio worked out at 0.18.

Take `CN1CCC2(c3cccc(O)c3)CC(=O)/C(=C/c3cccc(Cl)c3)C1C2` (stereo in doubt; 7): the Ratio was 1.5.

With `COc1cccc(C23CCN(C)C(C2)/C(=C\c2ccccc2)C(=O)C3)c1` (stereo in doubt; 10), the Ratio was found to be 1.7.

On to `CN1CCC2(c3cccc(O)c3)CC(=O)/C(=C/c3ccc(Cl)cc3)C1C2` (stereo in doubt; (+)-5) [listing 1 of 2 here], for which the Ratio came to 119.

In the case of `CN1CCC2(c3cccc(O)c3)CC(=O)/C(=C/c3cccc(Cl)c3)C1C2` (stereo in doubt; (+)-7), the Ratio is 138.

Regarding `CN1CCC2(c3cccc(O)c3)CC(=O)/C(=C/c3ccccc3)C1C2` (stereo in doubt; (-)-2), the Ratio came to 0.06.

With `CN1CCC2(c3cccc(O)c3)CC(=O)/C(=C/c3cccc(Cl)c3)C1C2` (stereo in doubt; (-)-7), the Ratio turned out to be 0.25.

For another assay, the target named is Sigma 2 receptor. Kind of assay: Ability to inhibit [3H](+)-DTG binding to rat liver Sigma receptor type 2 in presence of dextrallorphan. The method in brief:
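Rat liver membranes (male Sprague–Dawley, 150–200 g; Tris/sucrose homogenisation, differential centrifugation, 25 °C preincubation). 160 μg protein with 5 nM [3H]DTG plus 1 μM dextrallorphan to mask σ1, 50 mM Tris-HCl pH 8.0, 120 min at 25 °C. Nonspecific with 10 μM haloperidol. Filtration. 12 concentrations (0.05–10 000 or 0.5–100 000 nM); Ki via Cheng–Prusoff with Scatchard Kd; 2–3 experiments in duplicate, ±SEM.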
With `COc1cccc(/C=C2/C(=O)CC3(c4cccc(O)c4)CCN(C)C2C3)c1` (single isomer, unassigned; (+)), the Ki was 38.2 nM.

For `CN1CCC2(c3cccc(O)c3)CC(=O)/C(=C/c3ccc(Cl)c(Cl)c3)C1C2` (single isomer, unassigned; (+)), the Ki is 13.4 nM.

On to `COc1ccc(/C=C2/C(=O)CC3(c4cccc(O)c4)CCN(C)C2C3)cc1` (single isomer, unassigned; (-)), for which the Ki was 81.3 nM.

Consider `COc1cccc(/C=C2/C(=O)CC3(c4cccc(O)c4)CCN(C)C2C3)c1` (single isomer, unassigned; (-)) [listing 2 of 2 here], for which the Ki is 46.3 nM.

With `CN1CCC2(c3cccc(O)c3)CC(=O)/C(=C/c3ccc(Cl)c(Cl)c3)C1C2` (single isomer, unassigned; (-)), the Ki worked out at 35.5 nM.

Turning to `CN1CCC2(c3cccc(O)c3)CC(=O)/C(=C/c3ccccc3)C1C2` (stereo in doubt; 2) [listing 2 of 2 here], the Ki was determined as 37 nM.

As for `CN1CCC2(c3cccc(O)c3)CC(=O)/C(=C/c3ccc(Cl)c(Cl)c3)C1C2` (stereo in doubt; 3), the Ki is 71.8 nM.

`COc1ccc(/C=C2/C(=O)CC3(c4cccc(O)c4)CCN(C)C2C3)cc1` (stereo in doubt; 4) [listing 2 of 2 here]: the Ki amounted to 35 nM.

Take `CN1CCC2(c3cccc(O)c3)CC(=O)/C(=C/c3ccc(Cl)cc3)C1C2` (stereo in doubt; 5) [listing 2 of 2 here]: the Ki turned out to be 9.5 nM.

`CN1CCC2(c3cccc(O)c3)CC(=O)/C(=C/c3ccc(Cl)cc3)C1C2` (stereo in doubt; (+)-5) [listing 2 of 2 here]: the Ki was found to be 6.4 nM.

`CN1CCC2(c3cccc(O)c3)CC(=O)CC1C2` (stereo in doubt; (-)-1): the Ki is 25 nM.

A further assay deals with Mu-type opioid receptor (Rattus norvegicus, UniProt P33535). The assay can be described thus: Ability to inhibit [3H]DAMGO binding to rat brain Opioid receptor mu 1. The method in brief:
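Rat brain membranes labelled with [3H]DAMGO (1-3 nM), 4 h at 25 °C in 50 mM Tris-HCl pH 7.4 with protease inhibitor cocktail. Nonspecific with 20 μM levallorphan. 8–10 concentrations, run twice; dilutions in Tris with 1 mg/mL BSA, 1 mM stocks in Tris containing 10% DMSO/5% Emulphor. IC50 and slope factor from curve fitting.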
For `COc1cccc(/C=C2/C(=O)CC3(c4cccc(O)c4)CCN(C)C2C3)c1` (single isomer, unassigned; (+)), the Ki was determined as 12.6 nM.

For the compound `CN1CCC2(c3cccc(O)c3)CC(=O)/C(=C/c3ccc(Cl)c(Cl)c3)C1C2` (single isomer, unassigned; (+)), the Ki amounted to 4.5 nM.

`COc1ccc(/C=C2/C(=O)CC3(c4cccc(O)c4)CCN(C)C2C3)cc1` (single isomer, unassigned; (-)): the inhibition constant Ki stood at 27 nM.

The compound `COc1cccc(/C=C2/C(=O)CC3(c4cccc(O)c4)CCN(C)C2C3)c1` (single isomer, unassigned; (-)) [listing 2 of 2 here] showed a Ki of 31.4 nM.

The compound `CN1CCC2(c3cccc(O)c3)CC(=O)/C(=C/c3ccc(Cl)c(Cl)c3)C1C2` (single isomer, unassigned; (-)) registered a Ki of 45.1 nM.

In the case of `COc1ccc(/C=C2/C(=O)CC3(c4cccc(O)c4)CCN(C)C2C3)cc1` (stereo in doubt; 4) [listing 2 of 2 here], the Ki was determined as 4.1 nM.

Compound `CN1CCC2(c3cccc(O)c3)CC(=O)/C(=C/c3ccc(Cl)cc3)C1C2` (stereo in doubt; 5) [listing 2 of 2 here] gave an inhibitory constant (Ki) of 21.6 nM.

In turn, `CN1CCC2(c3cccc(O)c3)CC(=O)/C(=C/c3ccc(Cl)cc3)C1C2` (stereo in doubt; (+)-5) [listing 2 of 2 here] came in with a Ki of 6.4 nM.

In another assay the target is Delta-type opioid receptor (Rattus norvegicus, UniProt P33533). The assay can be described thus: Ability to inhibit [3H]DADLE binding to rat brain delta receptor. In short, it runs like this:
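[3H]DADLE (1.7-2.5 nM) on rat brain membranes, 3-4 h at 25 °C in 10 mM Tris-HCl pH 7.4 with 100 mM choline chloride, 3 mM MnCl2, 100 nM DAMGO blocking μ sites, and protease inhibitors. Nonspecific with 20 μM levallorphan. 8–10 concentrations, run twice; dilutions in Tris/1 mg/mL BSA. IC50 and slope factor from curve fitting.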
Compound `COc1cccc(/C=C2/C(=O)CC3(c4cccc(O)c4)CCN(C)C2C3)c1` (single isomer, unassigned; (+)) returned a Ki of 175 nM.

`CN1CCC2(c3cccc(O)c3)CC(=O)/C(=C/c3ccc(Cl)c(Cl)c3)C1C2` (single isomer, unassigned; (+)) displayed an inhibition constant Ki of 271 nM.

Regarding `COc1ccc(/C=C2/C(=O)CC3(c4cccc(O)c4)CCN(C)C2C3)cc1` (single isomer, unassigned; (-)), the Ki was over 500 nM.

In the case of `COc1cccc(/C=C2/C(=O)CC3(c4cccc(O)c4)CCN(C)C2C3)c1` (single isomer, unassigned; (-)) [listing 2 of 2 here], the Ki is over 400 nM.

For the compound `CN1CCC2(c3cccc(O)c3)CC(=O)/C(=C/c3ccc(Cl)c(Cl)c3)C1C2` (single isomer, unassigned; (-)), the Ki is over 500 nM.

The compound `COc1ccc(/C=C2/C(=O)CC3(c4cccc(O)c4)CCN(C)C2C3)cc1` (stereo in doubt; 4) [listing 2 of 2 here] gave a Ki of 7.1 nM.

Turning to `CN1CCC2(c3cccc(O)c3)CC(=O)/C(=C/c3ccc(Cl)cc3)C1C2` (stereo in doubt; 5) [listing 2 of 2 here], the inhibitory constant (Ki) is over 1000 nM.

`CN1CCC2(c3cccc(O)c3)CC(=O)/C(=C/c3ccc(Cl)cc3)C1C2` (stereo in doubt; (+)-5) [listing 2 of 2 here] returned an inhibitory constant (Ki) of 336 nM.

Biological target in a further assay: not listed separately
Kind of assay: Ability to inhibit [3H](+)-pentazocine binding to guinea pig brain Sigma receptor type 1.
On to `CN1CCC2(c3cccc(O)c3)CC(=O)/C(=C/c3ccccc3)C1C2` (stereo in doubt; 2) [listing 2 of 2 here], for which the affinity corresponds to a Ki of 23.3 nM.

`CN1CCC2(c3cccc(O)c3)CC(=O)/C(=C/c3ccc(Cl)c(Cl)c3)C1C2` (stereo in doubt; 3) came in with a Ki of 65.3 nM.
